Results on four compounds are retold here after ChEMBL document CHEMBL5230171, “Expanding the structure-activity relationships of alkynyl diphenylurea scaffold as promising antibacterial agents” (RSC Med Chem, 2023).

For one data set, the system named is Vero. The data set can be described thus: Cytotoxicity against African green monkey Vero cells assessed as reduction in cell viability at 64 ug/ml incubated for 24 hrs by MTS assay. It is filed as toxicity, cell-based. To be noted: chlorocebus sabaeus, dose 64 µg/ml. The method, boiled down: (§1)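 Vero or HaCaT cells were exposed to 32, 64 and 128 μg mL−1 compound in triplicate for 24 h at 37 °C, 5% CO2, with a DMSO control. MTS was then added for 4 h and OD490 read. Analysis used two-way ANOVA with Dunnett's post hoc test (p < 0.05).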

The test system of data set [1] is Staphylococcus aureus. The data set can be described thus: Antibacterial activity against methicillin resistant Staphylococcus aureus 386 assessed as inhibition of bacterial growth at 0.5 ug/ml incubated for 18 to 20 hrs by CLSI protocol based broth microdilution method. It is filed as functional, organism-based. To be noted: dose 0.5 µg/ml, time 18-20 hrs. On the technique in general: In broth dilution the organism is exposed to a series of concentrations in liquid medium.

In data set [2] the test system is Staphylococcus aureus. Briefly: Antibacterial activity against methicillin resistant Staphylococcus aureus 385 assessed as inhibition of bacterial growth at 0.5 ug/ml incubated for 18 to 20 hrs by CLSI protocol based broth microdilution method. The conditions noted are these: dose 0.5 µg/ml, time 18-20 hrs. It is filed as functional, organism-based.
Data set [3] has as its system Staphylococcus aureus. Briefly: Antibacterial activity against methicillin resistant Staphylococcus aureus 384 assessed as inhibition of bacterial growth at 0.5 ug/ml incubated for 18 to 20 hrs by CLSI protocol based broth microdilution method. The conditions noted are these: dose 0.5 µg/ml, time 18-20 hrs. The format is functional, organism-based.
In data set [4] the test system is Staphylococcus aureus. Briefly: Antibacterial activity against methicillin resistant Staphylococcus aureus 119 assessed as inhibition of bacterial growth at 0.5 ug/ml incubated for 18 to 20 hrs by CLSI protocol based broth microdilution method. The format is functional, organism-based. To be noted: dose 0.5 µg/ml, time 18-20 hrs.
The test system of data set [5] is Staphylococcus aureus. Briefly: Antibacterial activity against vancomycin resistant Staphylococcus aureus 12 assessed as inhibition of bacterial growth at 0.5 ug/ml incubated for 18 to 20 hrs by CLSI protocol based broth microdilution method. The format is functional, organism-based. To be noted: dose 0.5 µg/ml, time 18-20 hrs.
For data set [6], the system named is Staphylococcus aureus. The data set can be described thus: Antibacterial activity against methicillin resistant Staphylococcus aureus NRS384 USA300 assessed as inhibition of bacterial growth incubated for 18 to 20 hrs by CLSI protocol based broth microdilution method. The format is functional. To be noted: time 18-20 hrs. The method in brief:
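Broth microdilution against staphylococcal clinical isolates. Each strain was prepared as a 0.5 McFarland suspension and diluted in cation-adjusted Mueller Hinton broth to ~5 × 10^5 CFU mL−1. Serial dilutions of test agents in DMSO stock were incubated with the bacteria, and the MIC was recorded.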

For data set [7], the system named is Staphylococcus aureus. The data set can be described thus: Antibacterial activity against methicillin sensitive Staphylococcus aureus 6538 assessed as inhibition of bacterial growth at 0.5 ug/ml incubated for 18 to 20 hrs by CLSI protocol based broth microdilution method. It is filed as functional, organism-based. The conditions noted are these: dose 0.5 µg/ml, time 18-20 hrs. The method, boiled down:
(§2)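 Staphylococcal and E. coli strains were diluted from a 0.5 McFarland suspension in cation-adjusted Mueller Hinton broth to ~5 × 10^5 CFU mL−1. They were incubated with serial dilutions of test agent in broth microdilution, and the MIC was recorded.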

Data set [8] relates to Staphylococcus aureus. Briefly: Antibacterial activity against methicillin resistant Staphylococcus aureus 123 assessed as inhibition of bacterial growth at 0.5 ug/ml incubated for 18 to 20 hrs by CLSI protocol based broth microdilution method. The format is functional, organism-based. To be noted: dose 0.5 µg/ml, time 18-20 hrs.
The subject of data set [9] is Staphylococcus aureus. Briefly: Antibacterial activity against vancomycin resistant Staphylococcus aureus 10 assessed as inhibition of bacterial growth at 0.5 ug/ml incubated for 18 to 20 hrs by CLSI protocol based broth microdilution method. The format is functional, organism-based. The conditions noted are these: dose 0.5 µg/ml, time 18-20 hrs.
Data set [10] has as its system Staphylococcus aureus. Briefly: Antibacterial activity against vancomycin resistant Staphylococcus aureus 9 assessed as inhibition of bacterial growth at 0.5 ug/ml incubated for 18 to 20 hrs by CLSI protocol based broth microdilution method. It is filed as functional, organism-based. To be noted: dose 0.5 µg/ml, time 18-20 hrs.
Data set [11] deals with Staphylococcus aureus. The data set can be described thus: Antibacterial activity against methicillin sensitive Staphylococcus aureus 107 assessed as inhibition of bacterial growth at 0.5 ug/ml incubated for 18 to 20 hrs by CLSI protocol based broth microdilution method. It is filed as functional, organism-based. The conditions noted are these: dose 0.5 µg/ml, time 18-20 hrs. The method in brief: as §2

Data set [12] in a line: Cytotoxicity against human HaCaT cells assessed as tolerance by measuring cell viability at 64 ug/ml incubated for 24 hrs by MTS assay relative to control. The format is toxicity, cell-based. The conditions noted are these: at 64 µg/mL, read-out: Activity. The method, boiled down: as §1
Background: Tetrazolium assays rely on reduction of a dye to a coloured formazan, in cell work by metabolically active cells.

What is called MIC is the least concentration at which growth counts as inhibited.

Molecules are shown by their SMILES. Converted amounts (≈) assume the structure as drawn. The source made the active and inactive calls. The calls are words filed in the database; no cut-off is given here.

Regarding `C/C(=N\NC(=N)N)c1ccc(NC(=O)Nc2ccc(C#CC3CCCC3)cc2)cc1`, the Activity entry in the data set on Vero was “Non-Toxic”. Further, the outcome with Staphylococcus aureus [1], in the data set on Staphylococcus aureus [2], in the data set with Staphylococcus aureus [3], in the data set on Staphylococcus aureus [4], with Staphylococcus aureus [5] and in the data set on Staphylococcus aureus [7] was Active. In addition, the result in the data set on Staphylococcus aureus [8], in the data set with Staphylococcus aureus [9], with Staphylococcus aureus [10] and with Staphylococcus aureus [11] was Active. For the same compound, the MIC with Staphylococcus aureus [6] turned out to be 2 µg/mL (≈ 0.00497 mM). Also, the viability at 24 h, 64 ug/ml in [12] was determined as 100%.
As for `C/C(=N\NC(=N)N)c1ccc(NC(=O)Nc2ccc(C#CC3CCCCC3)cc2)cc1`, the MIC in the data set with Staphylococcus aureus [6] (read-out: MIC) worked out at 4000 µg/mL (≈ 9.6 mM).
As to `CC(=O)NC[C@H]1CN(c2ccc(N3CCOCC3)c(F)c2)C(=O)O1`, the outcome in the data set with Staphylococcus aureus [1], in the data set on Staphylococcus aureus [2], with Staphylococcus aureus [3], with Staphylococcus aureus [4], in the data set on Staphylococcus aureus [5] and with Staphylococcus aureus [7] was Active. Further, the result in the data set on Staphylococcus aureus [8], with Staphylococcus aureus [9], in the data set with Staphylococcus aureus [10] and in the data set on Staphylococcus aureus [11] was Active.
In the case of `C/C(=N\NC(=N)N)c1ccc(NC(=O)Nc2ccc(C#CC(O)CC(C)C)cc2)cc1` (centres undefined), the result in the data set on Staphylococcus aureus [1], with Staphylococcus aureus [2], in the data set with Staphylococcus aureus [3], in the data set on Staphylococcus aureus [4], in the data set on Staphylococcus aureus [5] and with Staphylococcus aureus [7] was Active. Besides, the outcome with Staphylococcus aureus [8], in the data set on Staphylococcus aureus [9], in the data set with Staphylococcus aureus [10] and in the data set with Staphylococcus aureus [11] was Active.
